# System: HEK-293T
# Assay: Multiplex assay against HEK293T;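 for Population Tubulin-Different-Phenotype (%): share of the cells with healthy nuclei that show this phenotype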
# Assay type: toxicity, cell-based
# Settings: human
# In short: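 Cells were classed with CellPathfinder machine-learning gating, first as Hoechst high-intensity objects or normal cells, then (normal cells) as healthy, pyknosed or fragmented nuclei, and finally (pyknosed cells) as mitotic or apoptotic. Staining of live cells at seeding used Hoechst33342, BioTracker Green Microtubule Cytoskeleton Dye, MitoTracker Red and Annexin V Alexa Fluor 680, with imaging on a CQ1 microscope at 37°C and 5% CO2 after compound addition. Tubulin, mitochondrial-mass and membrane-permeability phenotypes are per cents of healthy-nucleus cells.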
# [1] = 12 h, 1 µM, compound concentration 1 uM, replicate 1
# [2] = 12 h, 1 µM, compound concentration 1 uM, replicate 2
# [3] = 12 h, 10 µM, compound concentration 10 uM, replicate 1
# [4] = 12 h, 10 µM, compound concentration 10 uM, replicate 2
# [5] = 24 h, 1 µM, compound concentration 1 uM, replicate 1
# [6] = 24 h, 1 µM, compound concentration 1 uM, replicate 2
# [7] = 24 h, 10 µM, compound concentration 10 uM, replicate 1
# [8] = 24 h, 10 µM, compound concentration 10 uM, replicate 2
# [9] = 48 h, 1 µM, compound concentration 1 uM, replicate 1
# [10] = 48 h, 1 µM, compound concentration 1 uM, replicate 2
# [11] = 48 h, 10 µM, compound concentration 10 uM, replicate 1
# [12] = 48 h, 10 µM, compound concentration 10 uM, replicate 2
smiles,measurement,setting,value
Cc1nc(-c2ccc(-c3ccc(C(=O)N4CCc5cc6c(cc54)C4(CCN(C)CC4)CO6)cc3)c(C)c2)no1 [SB-224289],Population Apoptotic (%),[1],59%
same,Population Fragmented Nuclei (%),[1],17%
same,Population Hoechst High Intensity Objects (%),[1],14%
same,Population Membrane Permeable-Phenotype (%),[1],2%
same,Population Mitochondria Different-Phenotype (%),[1],94%
same,Population Mitotic Cells (%),[1],40%
same,Population Normal (%),[1],85%
same,Population Pyknosed Nuclei (%),[1],48%
same,Population Tubulin-Different-Phenotype (%),[1],82%
same,Total Cell Count,[1],225
same,Population Apoptotic (%),[2],24%
same,Population Fragmented Nuclei (%),[2],4%
same,Population Healthy Nuclei (%),[2],34%
same,Population Hoechst High Intensity Objects (%),[2],3%
same,Population Membrane Permeable-Phenotype (%),[2],12%
same,Population Mitochondria Different-Phenotype (%),[2],75%
same,Population Mitotic Cells (%),[2],75%
same,Population Normal (%),[2],96%
same,Population Pyknosed Nuclei (%),[2],60%
same,Population Tubulin-Different-Phenotype (%),[2],66%
same,Total Cell Count,[2],194
same,Population Apoptotic (%),[3],87%
same,Population Fragmented Nuclei (%),[3],8%
same,Population Healthy Nuclei (%),[3],22%
same,Population Hoechst High Intensity Objects (%),[3],15%
same,Population Membrane Permeable-Phenotype (%),[3],0%
same,Population Mitochondria Different-Phenotype (%),[3],98%
same,Population Mitotic Cells (%),[3],12%
same,Population Normal (%),[3],84%
same,Population Pyknosed Nuclei (%),[3],68%
same,Population Tubulin-Different-Phenotype (%),[3],98%
same,Total Cell Count,[3],320
same,Population Apoptotic (%),[4],88%
same,Population Fragmented Nuclei (%),[4],3%
same,Population Healthy Nuclei (%),[4],16%
same,Population Hoechst High Intensity Objects (%),[4],9%
same,Population Membrane Permeable-Phenotype (%),[4],4%
same,Population Mitochondria Different-Phenotype (%),[4],95%
same,Population Mitotic Cells (%),[4],11%
same,Population Normal (%),[4],90%
same,Population Pyknosed Nuclei (%),[4],80%
same,Population Tubulin-Different-Phenotype (%),[4],85%
same,Total Cell Count,[4],141
same,Population Apoptotic (%),[5],67%
same,Population Fragmented Nuclei (%),[5],17%
same,Population Healthy Nuclei (%),[5],35%
same,Population Hoechst High Intensity Objects (%),[5],10%
same,Population Membrane Permeable-Phenotype (%),[5],1%
same,Population Mitochondria Different-Phenotype (%),[5],89%
same,Population Mitotic Cells (%),[5],32%
same,Population Normal (%),[5],89%
same,Population Pyknosed Nuclei (%),[5],46%
same,Population Tubulin-Different-Phenotype (%),[5],63%
same,Total Cell Count,[5],231
same,Population Apoptotic (%),[6],33%
same,Population Fragmented Nuclei (%),[6],4%
same,Population Healthy Nuclei (%),[6],46%
same,Population Hoechst High Intensity Objects (%),[6],3%
same,Population Membrane Permeable-Phenotype (%),[6],5%
same,Population Mitochondria Different-Phenotype (%),[6],73%
same,Population Mitotic Cells (%),[6],66%
same,Population Normal (%),[6],96%
same,Population Pyknosed Nuclei (%),[6],48%
same,Population Tubulin-Different-Phenotype (%),[6],73%
same,Total Cell Count,[6],232
same,Population Apoptotic (%),[7],92%
same,Population Fragmented Nuclei (%),[7],8%
same,Population Healthy Nuclei (%),[7],13%
same,Population Hoechst High Intensity Objects (%),[7],18%
same,Population Membrane Permeable-Phenotype (%),[7],2%
same,Population Mitochondria Different-Phenotype (%),[7],100%
same,Population Mitotic Cells (%),[7],7%
same,Population Normal (%),[7],81%
same,Population Pyknosed Nuclei (%),[7],77%
same,Population Tubulin-Different-Phenotype (%),[7],100%
same,Total Cell Count,[7],316
same,Population Apoptotic (%),[8],97%
same,Population Fragmented Nuclei (%),[8],5%
same,Population Healthy Nuclei (%),[8],24%
same,Population Hoechst High Intensity Objects (%),[8],12%
same,Population Membrane Permeable-Phenotype (%),[8],0%
same,Population Mitotic Cells (%),[8],2%
same,Population Normal (%),[8],88%
same,Population Pyknosed Nuclei (%),[8],70%
same,Population Tubulin-Different-Phenotype (%),[8],93%
same,Total Cell Count,[8],150
same,Population Apoptotic (%),[9],76%
same,Population Fragmented Nuclei (%),[9],21%
same,Population Healthy Nuclei (%),[9],48%
same,Population Hoechst High Intensity Objects (%),[9],12%
same,Population Membrane Permeable-Phenotype (%),[9],0%
same,Population Mitochondria Different-Phenotype (%),[9],67%
same,Population Mitotic Cells (%),[9],23%
same,Population Normal (%),[9],87%
same,Population Pyknosed Nuclei (%),[9],30%
same,Population Tubulin-Different-Phenotype (%),[9],53%
same,Total Cell Count,[9],261
same,Population Apoptotic (%),[10],25%
same,Population Fragmented Nuclei (%),[10],4%
same,Population Healthy Nuclei (%),[10],72%
same,Population Hoechst High Intensity Objects (%),[10],4%
same,Population Membrane Permeable-Phenotype (%),[10],2%
same,Population Mitochondria Different-Phenotype (%),[10],45%
same,Population Mitotic Cells (%),[10],75%
same,Population Normal (%),[10],95%
same,Population Pyknosed Nuclei (%),[10],22%
same,Population Tubulin-Different-Phenotype (%),[10],56%
same,Total Cell Count,[10],371
same,Population Apoptotic (%),[11],92%
same,Population Fragmented Nuclei (%),[11],13%
same,Population Healthy Nuclei (%),[11],10%
same,Population Hoechst High Intensity Objects (%),[11],26%
same,Population Membrane Permeable-Phenotype (%),[11],7%
same,Population Mitochondria Different-Phenotype (%),[11],100%
same,Population Mitotic Cells (%),[11],7%
same,Population Normal (%),[11],73%
same,Population Pyknosed Nuclei (%),[11],75%
same,Population Tubulin-Different-Phenotype (%),[11],82%
same,Total Cell Count,[11],363
same,Population Apoptotic (%),[12],100%
same,Population Fragmented Nuclei (%),[12],5%
same,Population Healthy Nuclei (%),[12],28%
same,Population Hoechst High Intensity Objects (%),[12],17%
same,Population Membrane Permeable-Phenotype (%),[12],6%
same,Population Mitochondria Different-Phenotype (%),[12],96%
same,Population Mitotic Cells (%),[12],0%
same,Population Normal (%),[12],82%
same,Population Pyknosed Nuclei (%),[12],66%
same,Population Tubulin-Different-Phenotype (%),[12],57%
same,Total Cell Count,[12],139

# — ChEMBL document CHEMBL4689842, “EUbOPEN Chemogenomics Library wave 1” (2021)
